# Source: ChEMBL document CHEMBL1126645, “Nonsymmetrical bipiperidyls as inhibitors of vesicular acetylcholine storage” (J Med Chem, 1993)
# pIC50: −log10 of the molar value.
# Target: T1, Vesicular acetylcholine transporter (Torpedo californica, UniProt P81721)
# T1 sequence (P81721 whole entry): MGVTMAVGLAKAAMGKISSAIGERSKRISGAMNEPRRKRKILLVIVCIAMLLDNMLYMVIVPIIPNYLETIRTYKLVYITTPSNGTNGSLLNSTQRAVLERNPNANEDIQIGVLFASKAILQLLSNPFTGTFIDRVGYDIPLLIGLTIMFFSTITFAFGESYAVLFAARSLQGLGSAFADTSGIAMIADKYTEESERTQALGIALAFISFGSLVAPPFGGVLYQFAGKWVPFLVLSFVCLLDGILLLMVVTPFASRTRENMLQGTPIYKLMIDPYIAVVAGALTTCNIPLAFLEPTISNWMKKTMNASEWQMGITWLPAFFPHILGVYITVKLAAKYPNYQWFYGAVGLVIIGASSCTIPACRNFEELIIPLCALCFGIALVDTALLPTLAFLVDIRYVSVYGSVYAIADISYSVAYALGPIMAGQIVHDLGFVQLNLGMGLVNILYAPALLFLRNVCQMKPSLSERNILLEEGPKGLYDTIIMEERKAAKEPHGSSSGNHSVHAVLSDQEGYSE
# Assay: Inhibition of [3H]- vesamicol binding to synaptic vesicles preparation from the electric organ of Torpedo californica
# Design: species or system Tetronarce californica
# Summary of the method: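 Run without ATP and without acetylcholine. Each drug concentration tested in duplicate, with variation below 5%. Other assay details follow an earlier published protocol.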
row,Structure (SMILES),pIC50
1,O=[N+]([O-])c1ccc(N2CC[C@@H](O)[C@H](N3CCC(c4ccccc4)CC3)C2)cc1,6.54
2,O=C(c1ccccc1)N1CC[C@@H](O)[C@H](N2CCC(c3ccccc3)CC2)C1,7.47
3,O[C@@H]1CNCC[C@H]1N1CCC(c2ccccc2)CC1,5.30
4,O=C(c1ccc(I)cc1)N1CC[C@@H](O)[C@H](N2CCC(c3ccccc3)CC2)C1,7.66
5,O=C(c1ccccc1I)N1CC[C@@H](O)[C@H](N2CCC(c3ccccc3)CC2)C1,6.60
6,O=C(c1cccc(I)c1)N1CC[C@@H](O)[C@H](N2CCC(c3ccccc3)CC2)C1,7.41
7,O[C@@H]1CCN(Cc2cccc(I)c2)C[C@H]1N1CCC(c2ccccc2)CC1,7.59
8,O[C@@H]1CCNC[C@H]1N1CCC(c2ccccc2)CC1,5.54
9,O[C@@H]1CCN(Cc2ccc(F)cc2)C[C@H]1N1CCC(c2ccccc2)CC1,7.85

# The remaining lines, values ahead:
row,pIC50,Structure (SMILES)
1,7.38,O[C@@H]1CCN(Cc2ccccc2F)C[C@H]1N1CCC(c2ccccc2)CC1
2,5.72,O=C(c1ccccc1)N1CC[C@@H](N2CCC(c3ccccc3)CC2)[C@H](O)C1
3,7.52,O[C@@H]1CCN(Cc2ccccc2)C[C@H]1N1CCC(c2ccccc2)CC1
4,7.26,O[C@@H]1CN(Cc2ccccc2Br)CC[C@H]1N1CCC(c2ccccc2)CC1
5,7.62,Cc1ccc(CN2CC[C@@H](O)[C@H](N3CCC(c4ccccc4)CC3)C2)cc1
6,7.66,Cc1cccc(CN2CC[C@@H](O)[C@H](N3CCC(c4ccccc4)CC3)C2)c1
7,7.60,Cc1ccccc1CN1CC[C@@H](O)[C@H](N2CCC(c3ccccc3)CC2)C1
8,7.68,O[C@@H]1CCN(Cc2cccc(Br)c2)C[C@H]1N1CCC(c2ccccc2)CC1
9,7.08,O[C@@H]1CN(Cc2ccccc2)CC[C@H]1N1CCC(c2ccccc2)CC1
10,6.51,O[C@@H]1CN(Cc2ccc(Br)cc2)CC[C@H]1N1CCC(c2ccccc2)CC1
11,7.66,O[C@@H]1CCN(Cc2ccccc2Br)C[C@H]1N1CCC(c2ccccc2)CC1
12,7.51,O[C@@H]1CCN(Cc2cccc(F)c2)C[C@H]1N1CCC(c2ccccc2)CC1
13,7.60,O[C@@H]1CCN(Cc2ccc(Br)cc2)C[C@H]1N1CCC(c2ccccc2)CC1
